Screening data from PubChem BioAssay.
RORa activator: activators of orphan receptor RORA, primary screen, cell-based, luminescence. actives 1.5% (n = 65,000). AID 560, 2006. CHO-K1 Gal4-RORA LBD luciferase reporter; percent increase over mock-subtracted basal signal. activation, % at 10 µM;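 active = activation above the mean of all tested compounds plus 3 SD, cut at about 49% in these data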
ERb SRC1 inh: inhibitors of ERβ-SRC1 coactivator interaction, primary screen, biochemical, TR-FRET, ERβ LBD, SRC-1 peptide; AID 633, 2007; inhibition, % at 25.6 µM; Estrogen receptor beta (Homo sapiens), Q92731; TR-FRET ER-beta LBD / SRC1-Cy5 peptide binding; receptor agonist-loaded with 1 µM estradiol; actives 1.3% (n = 86,000);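 active = compounds whose percent inhibition of the receptor-coactivator binding signal exceeds about 50% in the single-dose screen, limit read from the data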
ERa coact inh: ERα–SRC-1 coactivator interaction inhibitors, primary screen, biochemical, TR-FRET, ERα LBD, estradiol-bound. AID 629, 2007. actives 1.7% (n = 86,000). Estrogen receptor (Homo sapiens), P03372. inhibition, % at 25.6 µM. TR-FRET ER-alpha LBD / SRC-1 peptide; in the data active = inhibition above about 50%
Target sequence (P03372 whole entry, looked up, the tested form may be a part): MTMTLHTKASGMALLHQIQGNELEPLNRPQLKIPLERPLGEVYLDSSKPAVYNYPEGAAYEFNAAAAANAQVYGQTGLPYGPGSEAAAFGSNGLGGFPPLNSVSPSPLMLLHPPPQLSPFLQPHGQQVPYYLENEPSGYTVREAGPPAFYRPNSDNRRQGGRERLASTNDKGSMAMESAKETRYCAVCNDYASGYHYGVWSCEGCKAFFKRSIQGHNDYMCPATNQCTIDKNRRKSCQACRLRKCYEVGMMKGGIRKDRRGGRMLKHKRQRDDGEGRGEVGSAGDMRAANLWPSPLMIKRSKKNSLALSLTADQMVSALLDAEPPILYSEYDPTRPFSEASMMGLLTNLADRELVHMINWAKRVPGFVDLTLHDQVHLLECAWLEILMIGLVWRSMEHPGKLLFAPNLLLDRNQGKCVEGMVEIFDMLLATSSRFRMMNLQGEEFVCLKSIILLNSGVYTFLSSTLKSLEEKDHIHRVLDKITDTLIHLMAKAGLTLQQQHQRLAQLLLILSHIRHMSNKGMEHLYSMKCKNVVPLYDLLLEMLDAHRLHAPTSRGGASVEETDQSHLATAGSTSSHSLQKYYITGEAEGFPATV
Pyk2 oligo antag: antagonists of Pyk2 self-association, primary screen, Q293 cells, FERM NanoBiT luminescence, HTS; Protein-tyrosine kinase 2-beta (Homo sapiens), Q14289; stronger effect = lower value; z-score (the deposit names both 25 µM and 10 µM); actives 0.83% (n = 99,000);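 active = Z-score of -3 or lower, scaled per plate to the spread of control and sample wells; inactive = z-score above -3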;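 note: negative z-score means lost luminescence so less FERM oligomerization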
SF-1 act: activators of human SF-1, primary screen, cell-based, CHO-K1, Gal4-SF-1 LBD, luciferase luminescence; Steroidogenic factor 1 (Homo sapiens), Q13285; CHO-K1 Gal4-SF-1 LBD luciferase reporter; % increase over DMSO SF-1-specific signal; activation, % at 10 µM; actives 1.9% (n = 65,000);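 active = activation above the mean activation of all tested compounds plus 3 SD, cut at about 50% in these data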
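Test system: CHO-K1 cells with Gal4–hSF-1 LBD chimera plus Gal4-driven luciferase; Input: 4,000 cells/well; Compound: 10 µM only; Times: 20 h compound treatment, 37 °C; Measured by: steady-glow luciferase luminescence, read after 15 min reagent incubation; Measure: percent activation versus DMSO; Control set: DMSO and mock-transfected background; Replicates: one test per compound.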
ERa SRC1 pot: enhancers of ERα–SRC-1 coactivator binding, primary screen, biochemical, TR-FRET, ERα LBD, low estradiol | Estrogen receptor (Homo sapiens), P03372 | TR-FRET ERalpha-LBD/SRC-Cy5 coactivator binding, 2 h; 100 = basal binding, no effect | coactivator binding (% of control), % at 25.6 µM | actives 1.3% (n = 86,000) | AID 639, 2007; in the data active = activity above about 200%;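 note: binding measured in presence of low estradiol as agonist stimulus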
Of the large screens only hits and unclear results are named; the others gave an inactive call; [ ] = dose if it differs, or a comment. Rows were chosen to be rich in hits. Some 4.8% of all compounds tested hit in one or more screens of this group.

CCC(C)NC(=O)CSC1=Nc2ccccc2C2=NC(CC(=O)NCc3ccccc3)C(=O)N12 (configuration not stated)	none
c1ccc(-n2cnnc2SCc2nc3ccccc3s2)cc1	SF-1 act 58
CCCCCn1c(-c2ccco2)nc2nc3ccccc3nc21	none
O=S(=O)(c1ccc2c(c1)OCCO2)N1CCC(O)(c2ccc(Cl)cc2)CC1	Pyk2 oligo antag -3.2
COc1ccc(N2CCN(C(=O)CCNS(=O)(=O)c3ccc(Br)s3)CC2)cc1	none
O=C(N/N=C/c1ccncc1)/C(=C/c1ccccc1)NC(=O)c1ccccc1	none (no result: RORa activator, ERb SRC1 inh, ERa coact inh, SF-1 act, ERa SRC1 pot)
CCOC(=O)N1CCc2c(sc(NC(=O)c3ccc(S(=O)(=O)N4CCCC4)cc3)c2C#N)C1	ERa SRC1 pot 245 (no result: Pyk2 oligo antag)
Cc1c(Cl)cccc1NC(=O)CC1SCCNC1=O (configuration not stated)	ERb SRC1 inh 54.0
Nc1nc2n(n1)C(c1cccs1)CC(c1ccc(Br)cc1)N2 (configuration not stated)	Pyk2 oligo antag -3.2
Clc1cccc(CSc2nnc(-c3sccc3-n3cccc3)o2)c1	Pyk2 oligo antag -3.2 (no result: RORa activator, ERb SRC1 inh, ERa coact inh, SF-1 act, ERa SRC1 pot)
CSc1cc(-c2ccc(Cl)cc2)n(Cc2ccccc2)c(=O)c1C#N	ERa coact inh 54[fluorescence artefact?] (no result: RORa activator, SF-1 act)
FC(F)(F)c1cc(-c2ccco2)nc(NCCc2ccccc2)n1	none (no result: RORa activator, SF-1 act)
CCOC(=O)C1=C(c2ccccc2)NC(SCC(=O)NC2CCCCC2)=C(C#N)C1c1ccco1 (configuration not stated)	ERa SRC1 pot 364[fluorescence artefact?]
CCOC(=O)N1CCc2c(sc3c2C(=O)NC(c2ccc(-c4ccc(Cl)cc4)o2)N3)C1 (configuration not stated)	ERb SRC1 inh 56[fluorescence artefact?], ERa coact inh 79 (no result: Pyk2 oligo antag)
O=C(NC(=S)Nc1ccccc1)c1csnn1	none (no result: RORa activator, ERb SRC1 inh, ERa coact inh, SF-1 act, ERa SRC1 pot)
COc1cc(Br)cc(-c2nc3c(c(=O)[nH]c(=O)n3Cc3ccccc3)n2C)c1O	none
CC1Cc2ccccc2N1C(=O)CSc1nnc(-c2ccc(S(=O)(=O)N3CCCC3)cc2)o1 (configuration not stated)	ERa SRC1 pot 374
C=CCn1c(SCC(=O)Nc2ccc(C(=O)OC(C)C)cc2)nnc1-c1cccs1	ERa SRC1 pot 825.2[fluorescence artefact?]
CCOC(=O)c1sc(Nc2nc3c(OC)cccc3s2)nc1C	SF-1 act 64.1 (no result: ERb SRC1 inh, ERa coact inh, ERa SRC1 pot)
COc1cccc(C2(O)CCN(C(=O)C3CCC3)CC2)c1	none
N#Cc1c(N)c(C(=O)c2ccccc2)n2c1CCCC2	none
COc1ccc(N(C(=O)c2ccco2)C(C(=O)NC2CCCC2)c2ccc(N(C)C)cc2)cc1OC (configuration not stated)	none
Cc1ccc2c(c1)c1cccc3c1n2CCN3CCC(N)=O	ERb SRC1 inh 60[fluorescence artefact?]
O=C(O)c1cccc(-n2cccc2/C=N/O)c1	ERb SRC1 inh 77[fluorescence artefact?], ERa coact inh 76[fluorescence artefact?]
Cc1ccc(N2CCn3c2nc2c3c(=O)n(CCc3ccccc3)c(=O)n2C)cc1	ERa coact inh 60[fluorescence artefact?] (no result: Pyk2 oligo antag)
O=CN(Cc1ccco1)C1(C(=O)NC2CCCCC2)CCCCC1	none
COc1ccc(-c2nnc3n2N=C(c2cccc(Br)c2)CS3)cc1OC	ERa SRC1 pot 233 (no result: Pyk2 oligo antag)
CC(=O)c1ccc(OCC(O)CN2CCN(c3ccccn3)CC2)cc1 (configuration not stated)	none (no result: Pyk2 oligo antag)
CN1C(=O)c2ccccc2C(C(=O)O)C1c1cn(C)c2ccccc12 (configuration not stated)	none
c1cncc(Nc2nc(-c3cccs3)cs2)c1	RORa activator 58.9, SF-1 act 76.3
CCC(C)c1ccc(NC(=O)CSc2nncn2N)cc1 (configuration not stated)	none (no result: RORa activator, SF-1 act)
Cc1ccc(-c2nnc(SCC(=O)Nc3ccc(S(=O)(=O)N4CCCCCC4)cc3)o2)cc1	none
COC(=O)c1ccc(CSc2nc(C)nc3sc(C)c(C)c23)o1	ERa coact inh 55
CCOC(=O)N1CCN(c2ncnc3c2oc2nc(C(C)C)c4c(c23)CCC4)CC1	ERa SRC1 pot 312[fluorescence artefact?]
O=C(NCC1COc2ccccc2O1)c1ccc(Cl)cc1 (configuration not stated)	SF-1 act 60
CCCCc1cc(=O)oc2cc(OCC(=O)N3CCc4ccccc43)ccc12	ERa SRC1 pot 200 (no result: RORa activator, SF-1 act)
CC1(C)C=Cc2c(c3ccccc3[nH]c2=O)O1	none
CC(C)CCN1CC(O)=C(c2nc3ccccc3[nH]2)C1=N	none (no result: RORa activator, SF-1 act)
CCN(CC)c1nc(C)nc2c1cnn2CCc1ccccc1	none (no result: RORa activator, ERb SRC1 inh, ERa coact inh, SF-1 act, ERa SRC1 pot)
CCOc1ccc(S(=O)(=O)Nc2ccccc2C(=O)Nc2ccccc2N2CCOCC2)cc1	Pyk2 oligo antag -3.1
N=c1c(S(=O)(=O)c2ccccc2)cc2c(=O)n3ccccc3nc2n1Cc1ccco1	ERb SRC1 inh 79[fluorescence artefact?], ERa coact inh 76[fluorescence artefact?]
O=C(COc1ccc(Cl)cc1Cl)NC1CCSC1=O (configuration not stated)	SF-1 act 58
CCc1ccc2[nH]c(=O)c(C3C(C#N)=C(N)Oc4c3ccc3cccnc43)cc2c1 (configuration not stated)	ERb SRC1 inh 50, ERa coact inh 80 (no result: RORa activator, SF-1 act)
COc1ccc(C2=Nn3c(nnc3-c3ccccc3OC)SC2)cc1OC	none (no result: ERb SRC1 inh, ERa coact inh, ERa SRC1 pot)
O=C(CSc1ccccn1)c1ccc(F)cc1	none
CCC(C(=O)c1ccccc1)N(C(=O)c1ccccc1Cl)N1C(=O)C2C3C=CC(C3)C2C1=O (configuration not stated)	none (no result: RORa activator, ERb SRC1 inh, ERa coact inh, SF-1 act, ERa SRC1 pot)
COc1ccc(C(=O)Nc2nnc(C(F)(F)F)s2)cc1	SF-1 act 57
C=CCNc1sc(C(=O)c2ccccc2)c(N)c1C#N	ERa coact inh 97[fluorescence artefact?] (no result: RORa activator, SF-1 act)
Nc1nc(Nc2ccccc2Br)nc(C(F)(F)F)n1	none (no result: Pyk2 oligo antag)
O=S(=O)(c1ccc(OCC(O)CN2CCN(c3ccc(F)cc3)CC2)cc1)N1CCOCC1 (configuration not stated)	none
CCOc1ccc(C(C)NC(=O)Nc2ccccc2C(=O)OC)cc1 (configuration not stated)	none (no result: RORa activator, SF-1 act)
C=CCOC(=O)C1=C(C)NC(SCC)=C(C#N)C1c1ccc(Cl)cc1 (configuration not stated)	Pyk2 oligo antag -3.2 (no result: RORa activator, SF-1 act)
O=C(COC(=O)Cc1ccc(Cl)cc1Cl)Nc1ccccc1OC(F)F	none (no result: RORa activator, ERb SRC1 inh, ERa coact inh, SF-1 act, ERa SRC1 pot)
O=S(=O)(c1ccccc1)N1CCN(c2cc(-c3ccccc3)nc3ncnn23)CC1	Pyk2 oligo antag -3.8
CCOc1ccc(C(CC(=O)O)NC(=O)C23CC4CC(CC(C4)C2)C3)cc1 (configuration not stated)	none (no result: RORa activator, ERb SRC1 inh, ERa coact inh, SF-1 act, ERa SRC1 pot)
CN(C)S(=O)(=O)c1cccc(CSc2cccc[n+]2[O-])c1	none
O=C(NCCN1CCOCC1)c1cc2cc(Cl)cc(Cl)c2oc1=O	none (no result: RORa activator, Pyk2 oligo antag, SF-1 act)
C=CCNc1ncnc2c1cnn2-c1ccc(OC)cc1	none (no result: ERb SRC1 inh, ERa coact inh, ERa SRC1 pot)
